Tests used:
Format in all cases: functional
CCRF-CEM = test: Cytotoxicity against human CCRF-CEM cells by SRB assay
In short: (§1)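 NCI 60 human tumor cell line panel, sulforhodamine B (SRB) protein-stain read-out. Compounds were first screened at a single dose of 10^-5 M, and selected compounds were then tested in a five-dose format. GI50 is the drug concentration giving a 50% reduction in net protein increase relative to control cells.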

[1] = Cytotoxicity against human HL-60(TB) cells by SRB assay
In short: (§2)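 NCI 60-cell-line panel using sulforhodamine B protein stain. Initial single-dose screen at 10^-5 M, then five-dose testing. GI50 is the drug concentration giving a 50% reduction in net protein increase relative to control cells.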

K562 = test: Cytotoxicity against human K562 cells by SRB assay; in short: as §1
[2] = Cytotoxicity against human MOLT4 cells by SRB assay; conditions: MOLT-4; in short: as §1
[3] = Cytotoxicity against human RPMI8226 cells by SRB assay; conditions: RPMI-8226; in short: as §1
SR = test: Cytotoxicity against human SR cells by SRB assay; in short: as §1
A549 = test: Cytotoxicity against human A549 cells by SRB assay; in short: as §1
[4] = Cytotoxicity against human HOP62 cells by SRB assay; conditions: HOP-62; in short: as §1
NCI-H23 = test: Cytotoxicity against human NCI-H23 cells by SRB assay; in short: as §1
NCI-H522 = test: Cytotoxicity against human NCI-H522 cells by SRB assay; in short: as §1
[5] = Cytotoxicity against human COLO205 cells by SRB assay; conditions: COLO 205; in short: as §1
[6] = Cytotoxicity against human HCC2998 cells by SRB assay; conditions: HCC 2998; in short: as §1
[7] = Cytotoxicity against human HCT116 cells by SRB assay; conditions: HCT-116; in short: as §1
[8] = Cytotoxicity against human HCT15 cells by SRB assay; conditions: HCT-15; in short: as §1
HT-29 = test: Cytotoxicity against human HT-29 cells by SRB assay; in short: as §1
KM12 = test: Cytotoxicity against human KM12 cells by SRB assay; in short: as §1
[9] = Cytotoxicity against human SW620 cells by SRB assay; conditions: SW-620; in short: as §1
[10] = Cytotoxicity against human SF268 cells by SRB assay; conditions: SF-268; in short: as §1
[11] = Cytotoxicity against human SF295 cells by SRB assay; conditions: SF-295; in short: as §1
[12] = Cytotoxicity against human SF539 cells by SRB assay; conditions: SF-539; in short: as §1
[13] = Cytotoxicity against human SNB19 cells by SRB assay; conditions: SNB-19; in short: as §1
[14] = Cytotoxicity against human SNB75 cells by SRB assay; conditions: SNB-75; in short: as §1
U-251 = test: Cytotoxicity against human U251 cells by SRB assay; in short: as §1
[15] = Cytotoxicity against human LOXIMVI cells by SRB assay; conditions: LOX IMVI; in short: as §2
M14 = test: Cytotoxicity against human M14 cells by SRB assay; in short: as §1
MDA-MB-435 = test: Cytotoxicity against human MDA-MB-435 cells by SRB assay; in short: as §1
SK-MEL-2 = test: Cytotoxicity against human SK-MEL-2 cells by SRB assay; in short: as §1
SK-MEL-28 = test: Cytotoxicity against human SK-MEL-28 cells by SRB assay; in short: as §1
SK-MEL-5 = test: Cytotoxicity against human SK-MEL-5 cells by SRB assay; in short: as §1
[16] = Cytotoxicity against human UACC62 cells by SRB assay; conditions: UACC-62; in short: as §1
[17] = Cytotoxicity against human IGROV1 cells by SRB assay; conditions: IGROV-1; in short: as §2
[18] = Cytotoxicity against human OVCAR3 cells by SRB assay; conditions: OVCAR-3; in short: as §1
[19] = Cytotoxicity against human OVCAR4 cells by SRB assay; conditions: OVCAR-4; in short: as §1
NCI/ADR-RES = test: Cytotoxicity against human NCI/ADR-RES cells by SRB assay; in short: as §1
[20] = Cytotoxicity against human SKOV3 cells by SRB assay; conditions: SK-OV-3; in short: as §1
786-0 = test: Cytotoxicity against human 786-0 cells by SRB assay; in short: as §1
A498 = test: Cytotoxicity against human A498 cells by SRB assay; in short: as §1
ACHN = test: Cytotoxicity against human ACHN cells by SRB assay; in short: as §1
CAKI-1 = test: Cytotoxicity against human CAKI-1 cells by SRB assay; in short: as §1
[21] = Cytotoxicity against human UO31 cells by SRB assay; conditions: UO-31; in short: as §1
MCF7 = test: Cytotoxicity against human MCF7 cells by SRB assay; in short: as §1
MDA-MB-231 = test: Cytotoxicity against human MDA-MB-231 cells by SRB assay; in short: as §1
[22] = Cytotoxicity against human Hs578T cells by SRB assay; conditions: Hs-578T; in short: as §1
MDA-MB-468 = test: Cytotoxicity against human MDA-MB-468 cells by SRB assay; in short: as §1
[23] = Cytotoxicity against human HOP92 cells by SRB assay; conditions: HOP-92; in short: as §1

COc1ccc(/C=C(\C#N)c2cc(OC)cc(OC)c2)cc1
GI50 (CCRF-CEM): 320 nM | GI50 [1]: 280 nM | GI50 (K562): 310 nM | GI50 [2]: 430 nM | GI50 [3]: 330 nM | GI50 (SR): 290 nM | GI50 (A549): 380 nM | GI50 [4]: 510 nM | GI50 (NCI-H23): 530 nM | GI50 (NCI-H522): 90 nM | GI50 [5]: 270 nM | GI50 [6]: 340 nM | GI50 [7]: 330 nM | GI50 [8]: 330 nM | GI50 (HT-29): 280 nM | GI50 (KM12): 380 nM | GI50 [9]: 420 nM | GI50 [10]: 840 nM | GI50 [11]: 220 nM | GI50 [12]: 220 nM | GI50 [13]: 980 nM | GI50 [14]: 290 nM | GI50 (U-251): 343 nM | GI50 [15]: 580 nM | GI50 (M14): 280 nM | GI50 (MDA-MB-435): 170 nM | GI50 (SK-MEL-2): 880 nM | GI50 (SK-MEL-28): 490 nM | GI50 (SK-MEL-5): 270 nM | GI50 [16]: 400 nM | GI50 [17]: 530 nM | GI50 [18]: 300 nM | GI50 [19]: 730 nM | GI50 (NCI/ADR-RES): 270 nM | GI50 [20]: 370 nM | GI50 (786-0): 420 nM | GI50 (A498): 250 nM | GI50 (ACHN): 530 nM | GI50 (CAKI-1): 540 nM | GI50 [21]: 490 nM | GI50 (MCF7): 310 nM | GI50 (MDA-MB-231): 430 nM | GI50 [22]: 310 nM | GI50 (MDA-MB-468): 290 nM

COc1cc(/C=C(\C#N)c2cc(OC)c(OC)c(OC)c2)cc(OC)c1
GI50 (CCRF-CEM): 51200 nM | GI50 [1]: 68600 nM | GI50 (K562): 3140 nM | GI50 [2]: 28200 nM | GI50 [3]: 6640 nM | GI50 (SR): 4140 nM | GI50 (A549): 6350 nM | GI50 [4]: 7630 nM | GI50 [23]: 3570 nM | GI50 (NCI-H23): 43000 nM | GI50 (NCI-H522): 20500 nM | GI50 [5]: 5160 nM | GI50 [6]: 97000 nM | GI50 [7]: 6050 nM | GI50 [8]: 4470 nM | GI50 (HT-29): 4240 nM | GI50 (KM12): 4970 nM | GI50 [9]: 5170 nM | GI50 [10]: 25300 nM | GI50 [11]: 5330 nM | GI50 [12]: 6600 nM | GI50 [13]: 5460 nM | GI50 [14]: 2670 nM | GI50 (U-251): 7820 nM | GI50 [15]: 5310 nM | GI50 (M14): 4450 nM | GI50 (MDA-MB-435): 1630 nM | GI50 (SK-MEL-2): 5440 nM | GI50 (SK-MEL-28): 14000 nM | GI50 (SK-MEL-5): 4700 nM | GI50 [16]: 2420 nM | GI50 [17]: 14600 nM | GI50 [18]: 6690 nM | GI50 [19]: 7480 nM | GI50 (NCI/ADR-RES): 3250 nM | GI50 [20]: 14400 nM | GI50 (786-0): 13000 nM | GI50 (A498): 1290 nM | GI50 (ACHN): 9780 nM | GI50 (CAKI-1): 6190 nM | GI50 [21]: 1920 nM | GI50 (MCF7): 4350 nM | GI50 (MDA-MB-231): 4830 nM | GI50 [22]: 16700 nM | GI50 (MDA-MB-468): 3440 nM

COc1ccc(/C=C(\C#N)c2cc(OC)c(OC)c(OC)c2)cc1
GI50 (CCRF-CEM): 30 nM | GI50 [1]: 20 nM | GI50 (K562): < 10 nM | GI50 [2]: 30 nM | GI50 [3]: 30 nM | GI50 (SR): < 10 nM | GI50 (A549): 10 nM | GI50 [4]: 30 nM | GI50 [23]: 20 nM | GI50 (NCI-H23): 50 nM | GI50 (NCI-H522): < 10 nM | GI50 [5]: 10 nM | GI50 [6]: 40 nM | GI50 [7]: < 10 nM | GI50 [8]: < 10 nM | GI50 (HT-29): < 10 nM | GI50 (KM12): < 10 nM | GI50 [9]: 10 nM | GI50 [10]: 40 nM | GI50 [11]: < 10 nM | GI50 [12]: < 10 nM | GI50 [13]: 60 nM | GI50 [14]: < 10 nM | GI50 (U-251): 20 nM | GI50 [15]: 10 nM | GI50 (M14): 10 nM | GI50 (MDA-MB-435): < 10 nM | GI50 (SK-MEL-2): 80 nM | GI50 (SK-MEL-5): 10 nM | GI50 [16]: < 10 nM | GI50 [17]: 20 nM | GI50 [18]: < 10 nM | GI50 [19]: 10 nM | GI50 (NCI/ADR-RES): < 10 nM | GI50 [20]: < 10 nM | GI50 (786-0): 20 nM | GI50 (A498): < 10 nM | GI50 (ACHN): 10 nM | GI50 [21]: < 10 nM | GI50 (MCF7): < 10 nM | GI50 (MDA-MB-231): 30 nM | GI50 [22]: < 10 nM | GI50 (MDA-MB-468): 20 nM

COc1ccc(/C=C\c2cc(OC)c(OC)c(OC)c2)cc1O [COMBRETASTATIN A4]
GI50 (CCRF-CEM): 3 nM | GI50 [1]: 2 nM | GI50 (K562): 2 nM | GI50 [2]: 3 nM | GI50 [3]: 3 nM | GI50 (SR): 3 nM | GI50 (A549): 16 nM | GI50 [4]: 3 nM | GI50 [23]: 3 nM | GI50 (NCI-H23): 3 nM | GI50 (NCI-H522): 2 nM | GI50 [5]: 100 nM | GI50 [6]: 63 nM | GI50 [7]: 3 nM | GI50 [8]: 4 nM | GI50 (HT-29): 100 nM | GI50 (KM12): 5 nM | GI50 [9]: 3 nM | GI50 [10]: 6 nM | GI50 [11]: 4 nM | GI50 [12]: 3 nM | GI50 [13]: 4 nM | GI50 [14]: 8 nM | GI50 (U-251): 4 nM | GI50 [15]: 3 nM | GI50 (M14): 3 nM | GI50 (SK-MEL-2): 4 nM | GI50 (SK-MEL-28): 8 nM | GI50 (SK-MEL-5): 4 nM | GI50 [16]: 6 nM | GI50 [17]: 15 nM | GI50 [18]: 2 nM | GI50 [19]: 14 nM | GI50 [20]: 59 nM | GI50 (786-0): 100 nM | GI50 (A498): 6 nM | GI50 (ACHN): 6 nM | GI50 (CAKI-1): 26 nM | GI50 [21]: 19 nM
